According to ChEMBL document CHEMBL4602714, “Strategic Incorporation of Polarity in Heme-Displacing Inhibitors of Indoleamine-2,3-dioxygenase-1 (IDO1)” (ACS Med Chem Lett, 2020):

How the values were obtained:
[1] = Unbound intrinsic clearance in human hepatocytes incubated for 120 mins by LC-MS/MS analysis; format: ADME, cell-based, Hepatocyte; conditions: 2 h
[2] = Intrinsic clearance in Wistar Han rat at 0.5 mg/kg, iv or 1 mg/kg, po by LC-MS/MS analysis; format: ADME, organism-based; conditions: in vivo
Method in brief: (§1)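 Rat 2 × 2 PK: IV arm at 0.5 mg/kg (1 mL/kg) and PO arm at 1 mg/kg (2 mL/kg), both in DMSO/PEG400/H2O 20/60/20. Reported values are the geometric mean of n = 2 or more.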

[3] = Unbound intrinsic clearance in rat hepatocytes incubated for 120 mins by LC-MS/MS analysis; format: ADME, cell-based, Hepatocyte; conditions: 2 h
[4] = MRT in Wistar Han rat at 0.5 mg/kg, iv or 1 mg/kg, po by LC-MS/MS analysis; format: ADME, organism-based; conditions: in vivo; method in brief: as §1
[5] = Unbound volume of distribution in Wistar Han rat at 0.5 mg/kg, iv or 1 mg/kg, po by LC-MS/MS analysis; format: ADME, organism-based; conditions: in vivo; method in brief: as §1
[6] = MRT in Wistar Han rat at 0.05 mg/kg, iv administered using cassette dosing by LC-MS/MS analysis; format: ADME, organism-based; conditions: in vivo
Method in brief: (§2)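 Rat cassette PK: single IV dose of 0.05 mg/kg at 1 mL/kg, vehicle DMSO/PEG400/H2O 20/60/20, animals fasted. Reported values are the geometric mean of n = 2 or more.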

[7] = Intrinsic clearance in Wistar Han rat at 0.05 mg/kg, iv administered using cassette dosing by LC-MS/MS analysis; format: ADME, organism-based; conditions: in vivo; method in brief: as §2
[8] = Unbound volume of distribution in Wistar Han rat at 0.05 mg/kg, iv administered using cassette dosing by LC-MS/MS analysis; format: ADME, organism-based; conditions: in vivo; method in brief: as §2
[9] = Clearance in Wistar Han rat at 0.05 mg/kg, iv administered using cassette dosing by LC-MS/MS analysis; format: ADME, organism-based; conditions: in vivo; method in brief: as §2
[10] = Drug metabolism in human liver microsomes assessed as oxidation of n-propyl group at 30 uM incubated up to 45 mins in presence of NADPH by MetID based LC/MS analysis; format: ADME, Microsome; conditions: 0.75 h
[11] = Volume of distribution in Wistar Han rat at 0.05 mg/kg, iv administered using cassette dosing by LC-MS/MS analysis; format: ADME, organism-based; conditions: in vivo; method in brief: as §2
[12] = Drug metabolism in rat liver microsomes assessed as oxidation of n-propyl group at 30 uM incubated up to 45 mins in presence of NADPH by MetID based LC/MS analysis; format: ADME, Microsome; conditions: 0.75 h
[13] = Unbound clearance in Wistar Han rat at 0.05 mg/kg, iv administered using cassette dosing by LC-MS/MS analysis; format: ADME, organism-based; conditions: in vivo; method in brief: as §2
[14] = Drug metabolism in human hepatocytes assessed as oxidation of n-propyl group with aryl amide bond cleavage at 30 uM incubated up to 90 mins in presence of NADPH by MetID based LC/MS analysis; format: ADME, cell-based, Hepatocyte; conditions: 1.5 h

Row | Compound | CL free [1] | CL free [3] | MRT [6] | CL [7] | Vdu [8] | also measured
1 | O=C(Nc1ccc(C2(C(=O)Nc3ccc(F)cc3)CCC2)cn1)c1cccc(Cl)c1 | 1300 mL/min/kg | 830 mL/min/kg | – | – | – | CL [2]: 4500 mL/min/kg; MRT [4]: 5 h; Vdu [5]: 2200 L/kg
2 | O=C(Nc1ccc(C2(C(=O)NC3CCOCC3)CCC2)cc1)c1cccc(Cl)c1 | 390 mL/min/kg | 1700 mL/min/kg | – | – | – | –
3 | O=C(Nc1ccc(C2(C(=O)Nc3ccc(F)cc3)COC2)nc1)c1cccc(Cl)c1 | < 44 mL/min/kg | < 84 mL/min/kg | 3.2 h | – | – | –
4 | O=C(Nc1ccc(C2(C(=O)Nc3ccc(Cl)nc3)CCC2)cc1)c1cccc(Cl)c1 | 1900 mL/min/kg | 500 mL/min/kg | – | – | – | –
5 | O=C(Nc1ccc([C@]2(C(=O)Nc3ccc(F)cc3)C[C@@H](O)C2)cc1)c1cccc(Cl)c1 | 350 mL/min/kg | < 280 mL/min/kg | 3.2 h | 590 mL/min/kg | 99 L/kg | –
6 | CCCNC(=O)C1(c2ccc(NC(=O)c3ccc(F)c(C)c3)cc2)CCC1 | 560 mL/min/kg | 6200 mL/min/kg | – | – | – | –
7 | CCCNC(=O)C1(c2ccc(NC(=O)c3cccc(Cl)c3)cc2)CCC1 | 870 mL/min/kg | 7200 mL/min/kg | 0.7 h | – | 180 L/kg | clearance [9]: 110 mL/min/kg; Drug metabolism [10]: Metabolite_Detected; Vd [11]: 4.9 L/kg; Drug metabolism [12]: Metabolite_Detected; CL free [13]: 4100 mL/min/kg; Drug metabolism [14]: Metabolite_Detected
8 | O=C(Nc1ccc(C2(C(=O)Nc3ccc(F)cc3)CCC2)cc1)c1cccc(Cl)c1 | 2000 mL/min/kg | 2000 mL/min/kg | 4.3 h | 6000 mL/min/kg | 1100 L/kg | –
9 | O=C(Nc1ccc(C2(C(=O)Nc3ccc(F)cc3)COC2)cc1)c1cccc(Cl)c1 | 420 mL/min/kg | 250 mL/min/kg | 4.8 h | 1600 mL/min/kg | 420 L/kg | –
